Each block holds one compound with its values, some of them ahead of it. Active and inactive are the calls of the source. The rule behind the calls is not given here.
How the values were obtained:
[1] = system: SJSA-1; assay: Antiproliferative activity against human SJSA-1 cells harboring wild type p53 overexpressing MDM2/4 assessed as inhibition of cell growth incubated for 96 hrs by MTS assay; type: functional, cell-based; settings: SJSA-1, 96 h
Procedure, shortened: (§1)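 MTS viability: cells seeded 1×10^4/well (HCT116), 3×10^3/well (SJSA-1, LNCaP), 5×10^3/well (MCF-7), treated ~24 h after plating with DMSO-stock compounds serially diluted in medium (final DMSO ≤0.1%). Ten or more concentrations over 1–100 µM, duplicates, ≥3 independent runs. Exposure 48 h (HCT116), 72 h (MCF-7), 96 h (SJSA-1, LNCaP). MTS 0.5 mg/mL added for 15–30 min, A490. IC50 from four-parameter variable-slope fit.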

[2] = system: SJSA-1; assay: Induction of cell cycle arrest in human SJSA-1 cells assessed as accumulation of cells at G2/M phase at 15 uM incubated for 96 hrs by RNaseA/PI staining based flow cytometry analysis (reference value: 18.82 %); type: functional
[3] = system: SJSA-1; assay: Induction of cell cycle arrest in human SJSA-1 cells assessed as accumulation of cells at S phase at 15 uM incubated for 96 hrs by RNaseA/PI staining based flow cytometry analysis (reference value: 30.25 %); type: functional
[4] = system: SJSA-1; assay: Induction of apoptosis in human SJSA-1 cells assessed as early apoptotic cells at 10 uM incubated for 96 hrs by Annexin V-FITC/7-AAD staining based flow cytometric analysis (reference value: 1.9%); type: functional
[5] = system: SJSA-1; assay: Induction of cell cycle arrest in human SJSA-1 cells assessed as accumulation of cells at G2/M phase at 10 uM incubated for 96 hrs by RNaseA/PI staining based flow cytometry analysis (reference value: 18.82 %); type: functional
[6] = system: MCF7; assay: Antiproliferative activity against human MCF7 cells harboring wild type p53 overexpressing MDM2/4 assessed as inhibition of cell growth incubated for 72 hrs by MTS assay; type: functional, cell-based; settings: MCF7, 72 h; procedure, shortened: as §1
[7] = system: SJSA-1; assay: Induction of cell death in human SJSA-1 cells assessed as loss of cell volume at 1.5 times IC50 incubated for 96 hrs by bright field microscopic analysis; type: functional, cell-based
Procedure, shortened: (§2)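 Brightfield microscopy of SJSA-1 cell morphology after 96 h with DMSO vehicle or compound.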

[8] = system: SJSA-1; assay: Induction of apoptosis in human SJSA-1 cells assessed as late apoptotic cells at 10 uM incubated for 96 hrs by Annexin V-FITC/7-AAD staining based flow cytometric analysis (reference value: 3.7%); type: functional
[9] = system: SJSA-1; assay: Induction of apoptosis in human SJSA-1 cells assessed as viable cells at 10 uM incubated for 96 hrs by Annexin V-FITC/7-AAD staining based flow cytometric analysis (reference value: 94.3%); type: functional; settings: read-out: Activity
[10] = system: SJSA-1; assay: Induction of cell cycle arrest in human SJSA-1 cells assessed as accumulation of cells at G0/G1 phase at 10 uM incubated for 96 hrs by RNaseA/PI staining based flow cytometry analysis (reference value: 50.93 %); type: functional
[11] = system: SJSA-1; assay: Induction of cell death in human SJSA-1 cells assessed as reduction in cell growth at IC50 incubated for 96 hrs by bright field microscopic analysis; type: functional, cell-based; procedure, shortened: as §2
[12] = system: SJSA-1; assay: Induction of apoptosis in human SJSA-1 cells assessed as early apoptotic cells at 15 uM incubated for 96 hrs by Annexin V-FITC/7-AAD staining based flow cytometric analysis (reference value: 1.9%); type: functional
[13] = system: LNCaP; assay: Antiproliferative activity against human LNCaP cells harboring wild type p53 overexpressing MDM2/4 assessed as inhibition of cell growth incubated for 96 hrs by MTS assay; type: functional, cell-based; procedure, shortened: as §1
[14] = system: SJSA-1; assay: Induction of apoptosis in human SJSA-1 cells assessed as viable cells at 15 uM incubated for 96 hrs by Annexin V-FITC/7-AAD staining based flow cytometric analysis (reference value: 94.3%); type: functional; settings: read-out: Activity
[15] = system: SJSA-1; assay: Induction of cell cycle arrest in human SJSA-1 cells assessed as accumulation of cells at G0/G1 phase at 15 uM incubated for 96 hrs by RNaseA/PI staining based flow cytometry analysis (reference value: 50.93 %); type: functional
[16] = system: HEK-293T; assay: Cytotoxicity against HEK293T cells assessed as reduction in cell viability at 15 uM incubated for 96 hrs by MTS assay; type: toxicity, cell-based; settings: human
Procedure, shortened: (§3)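 Single-concentration MTS viability with DMSO vehicle control (final ≤0.1%) run in parallel. HEK293T: 3×10^3 cells/well, 15 µM for 96 h. HCT116 p53(-/-): 20 µM for 48 h. Compound added ~24 h after plating; MTS 0.5 mg/mL in fresh medium for 15–30 min, A490. Mean ± SD of three independent experiments, one-way ANOVA with Bonferroni test.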

[17] = Antiproliferative activity against human HCT116-p53-null cells assessed as reduction in cell viability at 20 uM incubated for 48 hrs by MTS assay; type: functional; procedure, shortened: as §3
[18] = system: HCT-116; assay: Antiproliferative activity against human HCT-116 cells harboring wild type p53 overexpressing MDM2 assessed as inhibition of cell growth incubated for 48 hrs by MTS assay; type: functional, cell-based; settings: HCT-116, 48 h; procedure, shortened: as §1
[19] = system: SJSA-1; assay: Induction of apoptosis in human SJSA-1 cells assessed as late apoptotic cells at 15 uM incubated for 96 hrs by Annexin V-FITC/7-AAD staining based flow cytometric analysis (reference value: 3.7%); type: functional
[20] = system: SJSA-1; assay: Induction of cell cycle arrest in human SJSA-1 cells assessed as accumulation of cells at S phase at 10 uM incubated for 96 hrs by RNaseA/PI staining based flow cytometry analysis (reference value: 30.25 %); type: functional

SMILES: O=C(Nc1ccc(O)cc1)C1=NN(c2ccc(Cl)cc2)C2(C(=O)Nc3cc(Cl)ccc32)C1c1cccc(O)c1 (centres undefined)
IC50 [6]: 14.3 µM
IC50 [18]: 27.2 µM

SMILES: CCOC(=O)C1=NN(C(C)(C)C)C2(C(=O)Nc3cc(Cl)ccc32)C1c1ccc(F)cc1 (centres undefined)
IC50 [18]: 49.9 µM

SMILES: CCOC(=O)C1=NN(C2CCCCC2)C2(C(=O)Nc3cc(Cl)ccc32)C1c1cccc(F)c1 (centres undefined)
IC50 [13]: 13.1 µM
IC50 [18]: 27.5 µM

SMILES: CC(C)(C)N1N=C(C(=O)NCCc2ccc(O)cc2)C(c2cccc(Cl)c2F)C12C(=O)Nc1cc(Cl)ccc12 (centres undefined)
IC50 [18]: 30.2 µM

SMILES: CCOC(=O)C1=NN(C2CCCCC2)C2(C(=O)Nc3cc(Cl)ccc32)C1c1ccc(F)cc1 (centres undefined)
IC50 [6]: 20.2 µM
IC50 [18]: 31.7 µM

SMILES: CCOC(=O)C1=NN(C(C)(C)C)C2(C(=O)Nc3cc(Cl)ccc32)C1c1ccc(Cl)cc1 (centres undefined)
IC50 [18]: 30.2 µM

SMILES: O=C(NCC1(O)CCC1)C1=NN(c2ccc(Cl)cc2)C2(C(=O)Nc3cc(Cl)ccc32)C1c1cccc(O)c1 (centres undefined)
IC50 [18]: 37.2 µM

SMILES: CC(C)(C)N1N=C(C(=O)NCCO)C(c2cccc(Cl)c2F)C12C(=O)Nc1cc(Cl)ccc12 (centres undefined)
IC50 [18]: > 50 µM

SMILES: O=C(O)C1=NN(C2CCCCC2)C2(C(=O)Nc3cc(Cl)ccc32)C1c1cccc(Cl)c1F (centres undefined)
IC50 [18]: > 100 µM

Stronger by IC50 [18], values ahead:

IC50 [1]: 10.7 µM
IC50 [6]: 9.7 µM
IC50 [13]: 11.4 µM
IC50 [18]: 18.8 µM
SMILES: O=C(Nc1cccc(-n2ccc(-c3ccccc3)n2)c1)C1=NN(c2ccc(Cl)cc2)C2(C(=O)Nc3cc(Cl)ccc32)C1c1cccc(O)c1 (centres undefined)
Activity [2]: 3.91%
Activity [3]: 4.27%
Activity [4]: 4.1%
Activity [5]: 8.94%
Activity [7]: Active
Activity [8]: 5.2%
viability at 10 µM [9]: 90.5%
Activity [10]: 74.89%
Activity [11]: Active
Activity [12]: 14.4%
viability at 15 µM [14]: 65.3%
Activity [15]: 91.82%
Activity [16]: Non-Toxic
Activity [17]: 52%
Activity [19]: 19.1%
Activity [20]: 16.17%

IC50 [1]: 17.4 µM
IC50 [6]: 12.4 µM
IC50 [13]: 11.5 µM
IC50 [18]: 20.9 µM
SMILES: O=C(Nc1cccc(-n2cccn2)c1)C1=NN(c2ccc(Cl)cc2)C2(C(=O)Nc3cc(Cl)ccc32)C1c1cccc(O)c1 (centres undefined)

IC50 [18]: 25.5 µM
SMILES: CCOC(=O)C1=NN(C2CCCCC2)C2(C(=O)Nc3cc(Cl)ccc32)C1c1cccc(Cl)c1 (centres undefined)

IC50 [1]: 12.6 µM
IC50 [18]: 23.6 µM
SMILES: CCOC(=O)C1=NN(C2CCCCC2)C2(C(=O)Nc3cc(Cl)ccc32)C1c1cccc(Cl)c1F (centres undefined)

Source: ChEMBL document CHEMBL5108018, “Discovery of MDM2-p53 and MDM4-p53 protein-protein interactions small molecule dual inhibitors” (Eur J Med Chem, 2022)
